ChEMBL document CHEMBL4118052, “Involvement of the Glucocorticoid Receptor in Pro-inflammatory Transcription Factor Inhibition by Daucane Esters from Laserpitium zernyi” (J Nat Prod, 2017)

Assays:
[1] = target: T1, Glucocorticoid receptor (Homo sapiens) (UniProt P04150); assay: Modulation of glucocorticoid receptor in human A549 cells assessed as 0.01 uM dexamethasone-induced GRE-driven promoter activity at 30 uM by luciferase reporter gene assay (reference value: 100%); type: cell-based
T1 sequence (whole entry): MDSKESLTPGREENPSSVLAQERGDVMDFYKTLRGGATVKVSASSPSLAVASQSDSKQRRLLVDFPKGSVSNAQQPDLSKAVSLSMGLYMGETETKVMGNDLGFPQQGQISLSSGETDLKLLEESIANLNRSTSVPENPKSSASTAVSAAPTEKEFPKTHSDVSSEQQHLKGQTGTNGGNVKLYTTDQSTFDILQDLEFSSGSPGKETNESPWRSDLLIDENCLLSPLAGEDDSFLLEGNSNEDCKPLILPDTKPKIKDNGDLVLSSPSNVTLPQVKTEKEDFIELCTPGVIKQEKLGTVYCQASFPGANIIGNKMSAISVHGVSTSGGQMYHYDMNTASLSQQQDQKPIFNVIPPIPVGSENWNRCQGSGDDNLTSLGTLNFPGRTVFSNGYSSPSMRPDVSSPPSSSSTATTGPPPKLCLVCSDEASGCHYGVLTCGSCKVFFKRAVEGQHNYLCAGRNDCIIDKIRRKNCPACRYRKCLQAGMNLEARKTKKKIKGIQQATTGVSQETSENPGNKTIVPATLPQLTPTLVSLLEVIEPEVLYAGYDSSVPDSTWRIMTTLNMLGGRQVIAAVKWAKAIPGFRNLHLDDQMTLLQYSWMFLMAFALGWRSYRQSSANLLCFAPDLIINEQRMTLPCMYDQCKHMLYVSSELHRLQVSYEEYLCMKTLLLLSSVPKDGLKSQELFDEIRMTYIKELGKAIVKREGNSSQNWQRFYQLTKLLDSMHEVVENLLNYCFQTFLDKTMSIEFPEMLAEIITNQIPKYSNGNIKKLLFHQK
In short: (§1)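 A549 cells with a stably integrated GRE-dependent promoter-luciferase construct. Compound at 10 or 30 μM given together with dexamethasone at 0.1 or 0.01 μM. Luciferase expressed as % of Dex-induced expression with solvent alone. Mean ± SD of ≥3 independent replicates.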

[2] = target: T1, Glucocorticoid receptor (Homo sapiens); assay: Modulation of glucocorticoid receptor in human A549 cells harboring AP-1-Luc assessed as reduction in PMA-induced AP-1 activity by measuring AP-1 activity at 60 uM preincubated for 1 hr followed by PMA stimulation measured after 5 hrs by luciferase reporter gene assay (reference value: 100%); type: cell-based; design: scale not given: the % may be the effect or the level left
In short: (§2)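 AP-1-Luc A549 cells (9000/well, 24 h) pretreated 1 h with compound (10–60 μM), dexamethasone 1 μM or solvent, then PMA-induced for 5 h. Luciferase activity as % of PMA-induced solvent group. One-way ANOVA with Tukey test.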

[3] = target: T1, Glucocorticoid receptor (Homo sapiens); assay: Modulation of glucocorticoid receptor in human A549 cells harboring AP-1-Luc assessed as reduction in PMA-induced AP-1 activity preincubated for 1 hr followed by PMA stimulation measured after 5 hrs by luciferase reporter gene assay; type: cell-based; in short: as §2
[4] = Cytotoxicity against GR knockout human A549 cells harboring Neo-Luc assessed as cell viability at 30 uM by Cell-Titer Glo assay (reference value: 100%); type: cell-based; settings: read-out: Activity
In short: (§3)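 NeoLuc A549 cells (9000/well) incubated 24 h, then test compound or solvent added; viability by Cell Titer Glo ATP luminescence, run by the same protocol as the reporter assays. Solvent-treated control taken as 100%.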

[5] = system: A549; assay: Cytotoxicity against PMA stimulated human A549 cells harboring AP-1-Luc assessed as reduction in cell viability preincubated for 1 hr followed by PMA stimulation measured after 5 hrs by Cell-Titer Glo assay; type: cell-based; settings: a549, 5 h
In short: (§4)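 AP-1-Luc A549 cells (9000/well) incubated 24 h, then compound (10, 30, 60 μM) or solvent added. PMA induction 1 h later, 5 h further incubation. Viability by Cell Titer Glo ATP luminescence. Solvent group treated with PMA set as 100%.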

[6] = target: T1, Glucocorticoid receptor (Homo sapiens); assay: Modulation of glucocorticoid receptor in human A549 cells assessed as 0.1 uM dexamethasone-induced GRE-driven promoter activity at 30 uM by luciferase reporter gene assay (reference value: 100%); type: cell-based; in short: as §1
[7] = Cytotoxicity against TNFalpha stimulated human A549 cells harboring NFkB-Luc assessed as cell viability at 30 uM preincubated for 1 hr followed by TNFalpha stimulation measured after 5 hrs by Cell-Titer Glo assay (reference value: 100%); type: cell-based; settings: read-out: Activity
In short: (§5)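 A549 cells with stably integrated NF-κB-Luc seeded at 9000/well for 24 h, then exposed to compound (10, 30, 60 μM) or solvent. TNF given 1 h later, 5 h incubation. Cell Titer Glo ATP readout, with TNF-treated solvent group as 100%.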

[8] = target: T1, Glucocorticoid receptor (Homo sapiens); assay: (§6) Modulation of glucocorticoid receptor in human A549 cells harboring NFkB-Luc assessed as reduction in TNFalpha-induced NFkB activity preincubated for 1 hr followed by TNFalpha stimulation measured after 5 hrs by luciferase reporter gene assay; type: cell-based
In short: (§7)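 A549 cells with stably integrated NF-κB-Luc (9000/well, 24 h) given compound at 10, 30 or 60 μM, dexamethasone 1 μM or solvent for 1 h. TNF (200 IU/mL) induction for 5 h, then luciferase read. Values as % of TNF-induced solvent control; four independent replicates; one-way ANOVA.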

[9] = target: T1, Glucocorticoid receptor (Homo sapiens); assay: Modulation of glucocorticoid receptor in human A549 cells assessed as 0.01 uM dexamethasone-induced GRE-driven promoter activity at 10 uM by luciferase reporter gene assay (reference value: 100%); type: cell-based; in short: as §1
[10] = system: A549; assay: Cytotoxicity against GR knockout human A549 cells harboring Neo-Luc assessed as reduction in cell viability at 60 uM by Cell-Titer Glo assay relative to control; type: cell-based; settings: a549, 60 µM; in short: as §3
[11] = system: A549; assay: Cytotoxicity against TNFalpha stimulated human A549 cells harboring NFkB-Luc assessed as reduction in cell viability at 60 uM preincubated for 1 hr followed by TNFalpha stimulation measured after 5 hrs by Cell-Titer Glo assay relative to control; type: cell-based; settings: a549, 5 h; in short: as §5
[12] = target: T1, Glucocorticoid receptor (Homo sapiens); assay: Modulation of glucocorticoid receptor in human A549 cells assessed as TNFalpha-induced CCL2 production at 30 uM preincubated for 1 hr followed by TNFalpha stimulation measured after 5 hrs by ELISA (reference value: 100%); type: cell-based
In short: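 Basal (non-reporter) A549 cells treated with compound at 30 μM, then TNF (200 IU/mL). CCL2 protein in medium measured by ELISA, as % of TNF-treated solvent control. Mean ± SD of three independent replicates; Student's t test.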

[13] = system: A549; assay: Cytotoxicity against TNFalpha stimulated human A549 cells harboring NFkB-Luc assessed as reduction in cell viability preincubated for 1 hr followed by TNFalpha stimulation measured after 5 hrs by Cell-Titer Glo assay; type: cell-based; settings: a549, 5 h; in short: as §5
[14] = system: A549; assay: Cytotoxicity against PMA stimulated human A549 cells harboring AP-1-Luc assessed as reduction in cell viability at 60 uM preincubated for 1 hr followed by PMA stimulation measured after 5 hrs by Cell-Titer Glo assay relative to control; type: cell-based; settings: a549, 5 h; in short: as §4
[15] = Cytotoxicity against PMA stimulated human A549 cells harboring AP-1-Luc assessed as cell viability at 30 uM preincubated for 1 hr followed by PMA stimulation measured after 5 hrs by Cell-Titer Glo assay (reference value: 100%); type: cell-based; settings: read-out: Activity; in short: as §4
[16] = target: T1, Glucocorticoid receptor (Homo sapiens); assay: Modulation of glucocorticoid receptor in human A549 cells assessed as 0.1 uM dexamethasone-induced GRE-driven promoter activity at 10 uM by luciferase reporter gene assay (reference value: 100%); type: cell-based; in short: as §1
[17] = Cytotoxicity against GR knockout human A549 cells harboring Neo-Luc assessed as cell viability at 60 uM by Cell-Titer Glo assay (reference value: 100%); type: cell-based; settings: read-out: Activity; in short: as §3
[18] = Cytotoxicity against TNFalpha stimulated human A549 cells harboring NFkB-Luc assessed as cell viability at 60 uM preincubated for 1 hr followed by TNFalpha stimulation measured after 5 hrs by Cell-Titer Glo assay (reference value: 100%); type: cell-based; settings: read-out: Activity; in short: as §5
[19] = target: T1, Glucocorticoid receptor (Homo sapiens); assay: as §6, with “activity by measuring NFkB activity at 60 uM” for “activity”, “assay (reference value: 100%)” for “assay”; type: cell-based; design: scale not given: the % may be the effect or the level left; in short: as §7
[20] = Cytotoxicity against PMA stimulated human A549 cells harboring AP-1-Luc assessed as cell viability at 60 uM preincubated for 1 hr followed by PMA stimulation measured after 5 hrs by Cell-Titer Glo assay (reference value: 100%); type: cell-based; settings: read-out: Activity; in short: as §4
[21] = system: A549; assay: Inhibition of TNFalpha-induced NFkB activity in GR knockout human A549 cells harboring NFkB-Luc assessed as NFkB activity at 30 uM preincubated for 1 hr followed by TNFalpha stimulation measured after 5 hrs by luciferase reporter gene assay (reference value: 100%); type: functional; design: scale not given: the % may be the effect or the level left
In short: (§8)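 GR-knockout A549 cells carrying stably integrated NF-κB-Luc. Pretreatment 1 h with compound (30 μM) or dexamethasone (1 μM), then TNF (200 IU/mL) for 5 h. Luciferase luminescence as % of TNF-induced solvent control.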

[22] = system: A549; assay: Inhibition of TNFalpha-induced NFkB activity in GR knockout human A549 cells harboring NFkB-Luc assessed as NFkB activity at 1 uM preincubated for 1 hr followed by TNFalpha stimulation measured after 5 hrs by luciferase reporter gene assay (reference value: 100%); type: functional; design: scale not given: the % may be the effect or the level left; in short: as §8

Activity [1] | Activity [2] | Activity [3] | Activity [6] | Activity [8] | Activity [9] | Activity [12] | Activity [16] | Structure (SMILES) | viability at 30 µM [4] | Activity [5] | viability at 5 h, 30 µM [7] | Activity [10] | Activity [11] | Activity [13] | Activity [14] | viability at 5 h, 30 µM [15] | Activity [21] | also measured
80.4% | 41.4% | Dose-dependent effect | 74.5% | Dose-dependent effect | > 90% | 70.1% | > 90% | C/C=C(/C)C(=O)O[C@@H]1C=C(C)CC[C@]2(O)[C@@H](C(C)C)CC(=O)[C@]12C | > 97% | Dose-dependent effect | > 97% | <= 10% | <= 10% | Dose-dependent effect | <= 10% | > 97% |  | 
52.8% |  | Dose-dependent effect | 71.6% | Dose-dependent effect | > 90% |  | > 90% | C/C=C(/C)C(=O)O[C@@H]1C[C@@](O)(C(C)C)[C@@H]2CC=C(C)C(=O)[C@@H](O)[C@]21C |  | Dose-dependent effect |  |  |  | Dose-dependent effect |  |  |  | 
48.9% | 41% | Dose-dependent effect | 67.1% | Dose-dependent effect | 70.1% | 72.1% | 78% | C/C=C(/C)C(=O)O[C@@H]1C[C@@](O)(C(C)C)[C@@H]2CCC(C)=C[C@@H](OC(C)=O)[C@]21C | > 95% | Dose-dependent effect | > 95% |  |  | Dose-dependent effect |  | > 95% | 83.6% | viability at 60 µM [17]: 90%; viability at 5 h, 60 µM [18]: 97.3%; Activity [19]: 52%; viability at 5 h, 60 µM [20]: 93.4%
77% |  | Dose-dependent effect | 80.9% | Dose-dependent effect | > 90% |  | > 90% | C/C=C(/C)C(=O)O[C@@H]1C[C@@](O)(C(C)C)[C@@H]2CCC(C)=C[C@@H](O)[C@]21C | > 97% | Dose-dependent effect | > 97% | <= 10% | <= 10% | Dose-dependent effect | <= 10% | > 97% | 91.8% | 
83.5% |  | Dose-dependent effect | > 90% | Dose-dependent effect | > 90% |  | > 90% | C/C=C(/C)C(=O)O[C@H]1C[C@@](C)(O)C(=O)[C@@H](OC(=O)/C(C)=C\C)[C@@]2(C)CC[C@@](O)(C(C)C)[C@H]12 |  | Dose-dependent effect |  |  |  | Dose-dependent effect |  |  |  | 
 |  |  |  |  |  |  |  | C[C@@H]1C[C@H]2[C@@H]3CCC4=CC(=O)C=C[C@]4(C)[C@@]3(F)[C@@H](O)C[C@]2(C)[C@@]1(O)C(=O)CO [DEXAMETHASONE] |  |  |  |  |  |  |  |  |  | Activity [22]: 97.2%
